# Assay results taken from PubChem BioAssay.
# Some of the results follow. Unmarked numbers belong to inactive results. The source made the active and inactive calls.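 How the source made its calls, unless noted: active means mean percent inhibition of duplicate wells above the buffer-only control mean plus 3 SD of those controls; inactive means the rest.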
# Columns and labels:
# [1] = molecular target: Potassium voltage-gated channel subfamily KQT member 1 (Homo sapiens) (UniProt P51787); assay: KCNQ1 potassium channel inhibitors, confirmation, cell-based, Tl flux, duplicate (AID 588353;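 active means primary screen active, with duplicate mean exceeding buffer control mean plus 3 SD of buffer wells, cut at about 28% in these data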;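 further: 0% = buffer control ratio and 100% = XE991 inhibitor control ratio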); details: KCNQ1 cell line, FluxOR thallium flux fluorescence, at 10 µM, hits give high values
# Outline: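 System: stable KCNQ1-expressing CHO cell line; Reagent: Tl2SO4 plus K2SO4 stimulus, each 12.5 mM in 5x stock; Schedule: dye loading 90 min, compound 20 min, both room temperature; Measured by: thallium-sensitive FluxOR dye fluorescence; Read-out basis: percent inhibition of fluorescence change ratio, scaled buffer to XE991; Control set: buffer and XE991; Replication: duplicate.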
# [2] = thallium flux effects in parental CHO cells, counter-screen for KCNQ1 inhibitor project, cell-based, Tl flux (AID 588366;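 active means mean of duplicate thallium-flux fluorescence ratios in parental host cells more than 5 SD below the buffer control mean, cut at about 0.38 in these data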;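 further: ratio is peak minus minimum fluorescence divided by baseline fluorescence; actives read low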); details: parental CHO-K1, FluxOR thallium flux fluorescence ratio; at 10 µM; hits give low values; zero means no signal rise above baseline
# Outline: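 Assay system: CHO-K1 parental line without KCNQ1 | Reagent: K+/Tl+ depolarizing stimulus | Incubation: 90 min dye load, 20 min compound, room temperature | Technique: Kinetic FluxOR thallium-flux fluorescence, 10 s baseline plus 110 s | Evaluation: Peak-to-trough fluorescence change relative to baseline, duplicate mean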
# [3] = molecular target: Potassium voltage-gated channel subfamily E member 1 (Homo sapiens) + Potassium voltage-gated channel subfamily KQT member 1 (Homo sapiens) (UniProt P15382+P51787); assay: KCNQ1/KCNE1 channel inhibition, selectivity assay for KCNQ1 inhibitor project, CHO-K1 cells, thallium flux, FluxOR (AID 652147); details: FluxOR thallium flux fluorescence, at 10 µM; hits give high values;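 on inhibition: 0% = buffer only wells and 100% = XE-991 inhibitor control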
# Outline: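 Probe or stimulus: depolarizing thallium/potassium stimulus, 5x stock with 12.5 mM Tl2SO4 and K2SO4. System: KCNQ1/KCNE1 potassium channel-expressing cells, plated overnight. Timing: dye 90 min and compound 20 min at room temperature. Signal: kinetic FluxOR thallium-sensitive fluorescence, 1 Hz sampling, 150 s post-stimulus.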
# [4] = molecular target: Potassium voltage-gated channel subfamily KQT member 2 (Rattus norvegicus) (UniProt O88943); assay: KCNQ2 channel inhibition, selectivity assay for KCNQ1 inhibitor project, cell-based (AID 651746;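 active means mean percent inhibition of the KCNQ2 thallium signal more than 5 SD above the buffer-only control wells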;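 on inhibition: 0% = buffer control wells and 100% = XE-991 inhibitor control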); details: KCNQ2 cells, FluxOR thallium flux fluorescence, at 10 µM; hits give high values
# Chain of Potassium voltage-gated channel subfamily KQT member 2 (Rattus norvegicus) (O88943 whole entry, looked up): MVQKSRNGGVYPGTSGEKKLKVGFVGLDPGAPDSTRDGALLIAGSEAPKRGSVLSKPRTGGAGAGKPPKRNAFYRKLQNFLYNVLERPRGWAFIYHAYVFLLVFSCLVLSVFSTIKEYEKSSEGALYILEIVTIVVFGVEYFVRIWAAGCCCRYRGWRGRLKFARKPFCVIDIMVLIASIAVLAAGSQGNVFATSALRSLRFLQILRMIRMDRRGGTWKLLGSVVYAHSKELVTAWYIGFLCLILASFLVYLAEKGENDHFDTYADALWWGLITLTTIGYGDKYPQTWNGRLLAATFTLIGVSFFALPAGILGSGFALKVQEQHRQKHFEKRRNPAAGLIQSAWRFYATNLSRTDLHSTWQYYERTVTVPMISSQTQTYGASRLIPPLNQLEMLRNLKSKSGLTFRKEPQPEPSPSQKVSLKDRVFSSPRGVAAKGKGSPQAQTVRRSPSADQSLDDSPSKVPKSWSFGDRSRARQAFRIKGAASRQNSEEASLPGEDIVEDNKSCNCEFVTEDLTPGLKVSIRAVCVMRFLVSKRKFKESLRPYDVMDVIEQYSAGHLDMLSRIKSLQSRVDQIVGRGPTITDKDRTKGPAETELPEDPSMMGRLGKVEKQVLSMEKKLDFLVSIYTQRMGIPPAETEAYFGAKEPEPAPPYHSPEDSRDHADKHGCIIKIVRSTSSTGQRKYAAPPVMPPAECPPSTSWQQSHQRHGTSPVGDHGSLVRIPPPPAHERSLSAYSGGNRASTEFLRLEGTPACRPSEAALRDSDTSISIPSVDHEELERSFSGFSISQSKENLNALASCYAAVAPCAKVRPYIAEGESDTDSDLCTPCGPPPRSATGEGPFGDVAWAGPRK
# Chain of Potassium voltage-gated channel subfamily E member 1 (Homo sapiens) + Potassium voltage-gated channel subfamily KQT member 1 (Homo sapiens) (P51787 whole entry, looked up): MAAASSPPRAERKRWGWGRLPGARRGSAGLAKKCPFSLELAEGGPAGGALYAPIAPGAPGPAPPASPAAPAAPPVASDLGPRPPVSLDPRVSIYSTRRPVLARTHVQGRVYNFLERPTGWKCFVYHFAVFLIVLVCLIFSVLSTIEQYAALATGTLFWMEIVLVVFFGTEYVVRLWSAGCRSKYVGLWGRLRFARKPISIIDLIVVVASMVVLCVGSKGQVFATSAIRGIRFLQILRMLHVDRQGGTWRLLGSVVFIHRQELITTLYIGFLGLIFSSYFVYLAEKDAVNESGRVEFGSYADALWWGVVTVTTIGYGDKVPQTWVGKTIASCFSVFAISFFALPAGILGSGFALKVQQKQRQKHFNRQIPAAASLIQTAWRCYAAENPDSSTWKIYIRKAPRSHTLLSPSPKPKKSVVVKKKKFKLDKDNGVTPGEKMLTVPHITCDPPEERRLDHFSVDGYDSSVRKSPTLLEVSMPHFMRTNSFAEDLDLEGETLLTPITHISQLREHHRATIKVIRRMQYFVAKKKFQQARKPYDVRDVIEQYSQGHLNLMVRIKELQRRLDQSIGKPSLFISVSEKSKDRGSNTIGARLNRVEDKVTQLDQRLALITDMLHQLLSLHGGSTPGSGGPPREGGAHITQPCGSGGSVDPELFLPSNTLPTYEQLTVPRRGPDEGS
# Chain of Potassium voltage-gated channel subfamily KQT member 1 (Homo sapiens) (P51787 whole entry, looked up): as above
Compound,inhibition [1],fluorescence ratio (Tl flux) [2],inhibition [3],outcome [4],outcome [3],inhibition [4]
Cc1ccccc1OCC(=O)Nc1ccc(N2CCN(C(=O)C(C)C)CC2)c(Cl)c1,57.5% (active),0.503,51% (active),,,
CCCN1Cc2cccc(C(=O)NCc3ccccc3)c2C1=O,83% (active),0.478,80% (active),inactive,,
O=C(NCC(F)(F)F)Nc1nnc(C(F)(F)F)s1,26% (active),0.557,,inactive,inactive,
CCc1cc(C(c2ccccc2OC)N2CCOCC2)c(NC(=O)c2ccccc2)s1 (stereo not drawn),102% (active),0.335 (active),132% (active),,,
Cc1c(C(=O)OC(C)C)sc(NC(=O)c2cccnc2)c1C#N,74% (active),0.489,48.5% (active),,,78% (active)
Cc1cccc(-c2nc3ccc(C(=O)NCCN4CCN(C)CC4)cc3nc2-c2cccc(C)c2)c1,63% (active),0.34 (active),118% (active),,,107% (active)
COc1cccc(-c2cnc(OC(C)(C)C)nc2OC(C)(C)C)c1,75% (active),0.462,94.5% (active),,,61% (active)
Cc1ccc(-c2noc(CC(c3ccccc3)c3ccccc3)n2)cc1,65.5% (active),0.45,116% (active),,,77% (active)
Cc1nnc(SC(C(=O)Nc2cc(Cl)cc(Cl)c2)c2ccccc2)[nH]c1=O (stereo not drawn),43% (active),0.471,,,inactive,
Cc1cc2nc3c(=O)n(Cc4ccccc4)c(=O)[nH]c3nc2cc1N,93% (active),0.332 (active),110% (active),inactive,,
FC(F)Oc1ccc(NC(=S)NCc2ccco2)cc1Cl,56.5% (active),0.494,38% (active),inactive,,
Cc1ccccc1C(=O)OC1OC(=O)C(Cl)=C1Nc1ccccc1 (stereo not drawn),79% (active),0.434,65% (active),,,
CSc1nccc(NC(=O)c2ccc(C(C)(C)C)cc2)n1,153% (active),0.366 (active),144% (active),,,105% (active)
CS(=O)(=O)N(CC(=O)Nc1ccc(Cl)c(Cl)c1)C1CCCCC1,56.5% (active),0.476,,,inactive,63.3% (active)
O=C(Nc1ccc(F)cc1)c1cccnc1N1CCOCC1,44% (active),0.517,53.5% (active),inactive,,
Oc1ccc2ccc3cccc[n+]3c2c1,,0.012 (active),,inactive,inactive,

Compound,inhibition [1],fluorescence ratio (Tl flux) [2],inhibition [3],outcome [4],outcome [3],inhibition [4]
CNC(=O)c1ccsc1NC(=O)c1ccc(S(=O)(=O)N2CCc3ccccc32)cc1,97% (active),0.446,170% (active),,,115% (active)
CCNC(=O)c1ccc(OCC(=O)Nc2ccc(F)cc2)c(OC)c1,"0% [the number is a placeholder, only the call stands]",0.446,51% (active),inactive,,
Fc1cc(Br)ccc1NC(=S)Nc1cccnc1,33% (active),0.539,,inactive,inactive,
Cc1ccc(N2CCN(S(=O)(=O)c3ccc(F)cc3)CC2)c(C)c1,79% (active),0.406,69.5% (active),,,94% (active)
CC1CCC2(CC1)NC(=O)N(CC(=O)c1cccn1C)C2=O (stereo not drawn),31% (active),0.503,,inactive,inactive,
CN(c1cccc(NC(=O)Nc2ccc(Cl)cc2)c1)S(C)(=O)=O,59.5% (active),0.545,42.5% (active),inactive,,
Cc1nc(Nc2ccc3c(c2)OCCO3)c2nnn(Cc3ccccc3Cl)c2n1,83% (active),0.413,102% (active),,,96% (active)
c1ccc2c(c1)C(=NC1CCCCC1)NC2=NC1CCCCC1,48% (active),0.526,,inactive,inactive,
CCOC(=O)c1c(NC(=O)C(C)Sc2c[nH]c3ccccc23)sc2c1CCC2 (stereo not drawn),124% (active),0.415,155% (active),,,105% (active)
Cc1cc(C)cc(N(CC(=O)N2CC=C(c3ccccc3)CC2)S(=O)(=O)c2c(C)noc2C)c1,78% (active),0.363 (active),84% (active),,,111% (active)
CC(=O)N1CCCc2cc(S(=O)(=O)N3CCCC(C(=O)N4CCN(c5cccc(Cl)c5)CC4)C3)ccc21 (stereo not drawn),126% (active),0.436,140% (active),,,134% (active)
CCCC(=O)N1CCN(c2nnc(-c3ccc(C)cc3)c3ccccc23)CC1,"0% [the number is a placeholder, only the call stands]",0.507,78% (active),,,75% (active)
Cc1cccc(CSc2ccc(-c3cccs3)nn2)c1,78% (active),0.42,112% (active),,,114% (active)
O=C1CCCN1CCCNC(=S)Nc1ccc(F)c(Cl)c1,51% (active),0.445,58.5% (active),,,72.7% (active)
COc1ccc(C(=O)NC2CCCc3c2cnn3-c2cccc(C)c2C)c(OC)n1 (stereo not drawn),132% (active),0.296 (active),184% (active),,,127% (active)
Fc1ccc2[nH]c3c(N4CCSCC4)ncnc3c2c1,162% (active),0.362 (active),,inactive,inactive,
